High-throughput results from PubChem.
T cruzi repl = inhibitors of intracellular T. cruzi growth, primary screen, luminescence, NIH3T3 host cells; T. cruzi beta-gal in NIH3T3, 90 h; inhibition, % (test concentration not listed); actives 1.4% (n = 300,000); AID 1885, 2009;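 active means mean inhibition across valid replicates above about 55%, limit read from the data; inconclusive means mean below that limit but half or more replicates reach it; inactive means mean below it, under half of replicates reach it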;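 further: signal also drops with host cell toxicity which is not excluded here; higher percent means less beta-gal luminescence so fewer parasites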
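Test system: β-gal T. cruzi (Tulahuen C4) inside NIH/3T3 cells / Quantity: 5,000 cells/well / Measured by: luminescence from GalScreen with 0.05% NP40, read after 60 min / Medium: DMEM plus 2% FBS / Measure: parasite load inhibition, % / Reagent: Tulahuen C4 trypomastigotes, 5000/well / Schedule: co-culture of at least 90 h after 3 h attachment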
Hep lipid drop = inhibitors of hepatocyte lipid droplet formation, primary screen, imaging, high-throughput imaging, BODIPY stain; AML12 mouse hepatocytes, oleate lipid droplets; inhibition, % at 6.5 µM; actives 0.4% (n = 240,000);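 active means lipid droplet intensity inhibited by at least 50%, with more than 500 cells counted; inconclusive means wells with under 300 cells, treated as cytotoxic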
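Assay system: AML12 mouse liver cells | Compound: 6.5 µM single-point dosing | Schedule: Overnight exposure | Technique: Fluorescence imaging, 20x objective, two fields per well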
DTT redox prof = compounds producing H2O2 with reducing agent – biochemical, NIH compound library profiling, artefact control for MLSCN library redox annotation, primary screen. DTT-dependent redox cycling H2O2, phenol red/HRP absorbance; 100% = 100 µM peroxide control, 0% = buffer. activation, % at 10 µM. actives 0.03% (n = 200,000);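 active means activation of at least 50% relative to the plate's high and low controls in the primary single-dose screen; inactive means activation below 50%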;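 further: compound incubated with DTT at 0.8 mM final as the reducing agent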
MPTP block = mitochondrial permeability transition pore inhibitors, primary screen, biochemical, isolated mouse mitochondria, absorbance; Ca2+ swelling absorbance, 30 min; inhibition, % at 10 µM; actives 1.4% (n = 360,000); AID 602449, 2012;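 active means inhibition of 50% or more, scaled per plate between neutral and stimulator controls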
L major viab = Leishmania major promastigote growth inhibition, primary screen. Leishmania major promastigotes, resazurin fluorescence viability. inhibition, % at 10 µM. actives 9% (n = 200,000). AID 1063, 2008; in the data active means inhibition above about 50%;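 further: promastigotes grown with compound for 44 hours at 28 °C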
Numbers stand for hits. The entries come from a sample that favours hits as a whole.

What do the screens show for `Cc1cc(N2CCCC2)ccc1/C=N/n1cnnc1`?
T cruzi repl: inactive; Hep lipid drop: inactive; DTT redox prof: inactive; MPTP block: inactive; L major viab: 67.4

What do the screens show for `COCCNC(=S)Nc1ccc2nc(N3CCN(C)CC3)cc(C)c2c1`?
T cruzi repl: inactive; Hep lipid drop: inactive; MPTP block: inactive

How did O=C(Cn1cc([N+](=O)[O-])cn1)NCc1cc2ccccc2[nH]1 do in these assays?
T cruzi repl: inactive; Hep lipid drop: inactive; DTT redox prof: inactive; MPTP block: inactive; L major viab: inactive

What do the screens show for `Cc1ccc(S(=O)(=O)NCc2ccc3c(c2)cc(C)n3C)cc1`?
T cruzi repl: 64; Hep lipid drop: inactive; DTT redox prof: inactive; MPTP block: inactive; L major viab: inactive

What do the screens show for `CC(C(=O)Nc1ccccc1-c1ccccc1)N1CCN(C(=O)c2ccccc2)CC1` (stereo unspecified)?
T cruzi repl: inactive; Hep lipid drop: inactive; MPTP block: inactive

How did CCOC(=O)/C(=N/Nc1ccccc1)Sc1nnnn1-c1ccc(C)cc1 do in these assays?
T cruzi repl: inactive; Hep lipid drop: inactive; DTT redox prof: inactive; MPTP block: inactive; L major viab: inactive

How did CCN1CCN(c2cc(C)c3cc(NC(=S)NCc4cccs4)ccc3n2)CC1 do in these assays?
T cruzi repl: inactive; Hep lipid drop: inactive; DTT redox prof: inactive; MPTP block: inactive; L major viab: 99

How did CCOC(=O)c1[nH]c(C)c(C(=O)O)c1C do in these assays?
Hep lipid drop: inactive; DTT redox prof: inactive; L major viab: inactive

Results for COc1ccc(NC(=S)NC2CCN(Cc3ccccc3)CC2)cc1OC ?
T cruzi repl: inactive; Hep lipid drop: inactive; DTT redox prof: inactive; MPTP block: inactive; L major viab: inactive

What do the screens show for `COc1ccc(-n2c(COc3cccc4ccccc34)nnc2SCC(=O)NCc2ccco2)cc1`?
T cruzi repl: inactive; Hep lipid drop: inactive; DTT redox prof: inactive; MPTP block: inactive; L major viab: 98

What do the screens show for `COCCNc1c2c(nc3ccccc13)CCC2`?
T cruzi repl: inactive; Hep lipid drop: inactive; MPTP block: inactive

Results for O=[N+]([O-])c1ccc(C2Oc3ccccc3C3CC(c4ccccc4)=NN32)s1 (stereo unspecified) ?
Hep lipid drop: inactive; DTT redox prof: inactive; L major viab: 99.3

How did COc1cc(C(=O)NCCCNC(=O)c2cc(OC)c(OC)c(OC)c2)cc(OC)c1OC do in these assays?
T cruzi repl: inactive; MPTP block: inactive

How did CCOC(=O)C1(Cc2cccc(OC)c2)CCN(C2CCOCC2)CC1 do in these assays?
T cruzi repl: inactive; Hep lipid drop: inactive; DTT redox prof: inactive; MPTP block: inactive; L major viab: 81

What do the screens show for `CCOC(=O)C1=C(c2ccccc2)NC(SCC(=O)Nc2cccc(C)c2)=C(C#N)C1c1ccco1` (stereo unspecified)?
T cruzi repl: inactive; DTT redox prof: inactive; MPTP block: inactive; L major viab: inactive

How did O=C(Nc1cccc(C(F)(F)F)c1)c1ccco1 do in these assays?
T cruzi repl: inactive; Hep lipid drop: inactive; DTT redox prof: inactive; MPTP block: inactive; L major viab: inactive

How did CCN1CCN(c2ccc(NC(=O)c3ccc(Br)o3)cc2)CC1 do in these assays?
T cruzi repl: inactive; Hep lipid drop: inactive; MPTP block: inactive

How did O=C(COC(=O)C1CCN(S(=O)(=O)c2cccs2)CC1)NCc1ccc(F)cc1 do in these assays?
T cruzi repl: inactive; Hep lipid drop: inactive; MPTP block: inactive

Results for COc1cc(C)c(Cl)cc1S(=O)(=O)NCCCN1CCOCC1 ?
T cruzi repl: inactive; Hep lipid drop: inactive; DTT redox prof: inactive; MPTP block: inactive; L major viab: 85.5

Results for NC(=S)N/N=C/c1ccc(-c2cc(Cl)cc(Cl)c2)o1 ?
T cruzi repl: 59; Hep lipid drop: inactive; DTT redox prof: inactive; MPTP block: inactive; L major viab: 97

Results for Cc1cccc(NC(=S)N2CCOCC2)c1C ?
T cruzi repl: inactive; Hep lipid drop: inactive; DTT redox prof: inactive; MPTP block: inactive; L major viab: inactive

How did CC(Sc1ccsc1[N+](=O)[O-])C(=O)N1CCN(c2ccccn2)CC1 (stereo unspecified) do in these assays?
T cruzi repl: inactive; Hep lipid drop: inactive; DTT redox prof: inactive; MPTP block: inactive; L major viab: inactive

What do the screens show for `O=C(O)c1cccc(NC(=O)c2cn(-c3ccccc3)nc2-c2ccc(F)cc2)c1`?
T cruzi repl: inactive; Hep lipid drop: inactive; MPTP block: inactive

How did O=C(NCCO)c1ccc(-c2cnc3cccnn23)cc1 do in these assays?
MPTP block: inactive

How did Cc1ccccc1OCCn1cnc2cc([N+](=O)[O-])ccc2c1=O do in these assays?
T cruzi repl: 60; Hep lipid drop: inactive; DTT redox prof: inactive; MPTP block: inactive; L major viab: 73

What do the screens show for `Cc1ccc2cc3cc(C(=O)N(CC(=O)NC4CCCC4)c4cccc(C)c4C)sc3nc2c1`?
T cruzi repl: 58; DTT redox prof: inactive; MPTP block: inactive; L major viab: 51

What do the screens show for `COC(=O)c1c(-c2c(Cl)cccc2Cl)noc1NC(=O)NN1CCCCC1`?
T cruzi repl: inactive; Hep lipid drop: inactive; MPTP block: inactive

Results for O=C(c1cccc(NS(=O)(=O)c2ccc(F)c(F)c2)c1)N1CCN(Cc2ccccc2)CC1 ?
T cruzi repl: inactive; Hep lipid drop: inactive; DTT redox prof: inactive; MPTP block: inactive; L major viab: 59

Results for COCCNc1oc(Cc2cccc3ccccc23)nc1C#N ?
T cruzi repl: inactive; Hep lipid drop: inactive; MPTP block: inactive

How did COC(=O)C(NNc1ccccc1)(NC(=O)c1ccc(F)cc1)C(F)(F)F (stereo unspecified) do in these assays?
T cruzi repl: inactive; DTT redox prof: inactive; MPTP block: inactive; L major viab: inactive

Results for Oc1ccccc1N1CCN(CC(O)COCc2ccccc2Cl)CC1 (stereo unspecified) ?
T cruzi repl: inactive; Hep lipid drop: inactive; DTT redox prof: inactive; MPTP block: inactive; L major viab: 84.8

Results for Cn1c(O)c(N=NC(=O)c2ccccc2O)c2ccccc21 ?
T cruzi repl: inactive; Hep lipid drop: inactive; DTT redox prof: inactive; MPTP block: inactive; L major viab: inactive

Results for CN(C(=O)C(Cl)Cl)C1CC2C=CC1C2 (stereo unspecified) ?
T cruzi repl: inactive; Hep lipid drop: inactive; MPTP block: inactive

Results for O=C(O)c1ccc(NS(=O)(=O)c2cc(C(=O)O)ccc2Br)cc1 ?
T cruzi repl: inactive; Hep lipid drop: inactive; DTT redox prof: inactive; MPTP block: inactive; L major viab: 99
